What all share (type): functional
In one test the test system is Oncopeltus fasciatus. In words: Insecticidal activity against Oncopeltus fasciatus fourth-instar larvae assessed as insect mortality measured after 72 hr post compound application. The procedure, abridged: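 Treated nymphs confined in a 9 cm Petri dish with food and water ad libitum. Acetone-only controls run in parallel. Acute toxicity scored as dead insects after 72 h, in triplicate. LD50 (µg/nymph) from linear regression of probit mortality on log dose.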

Test [1] concerns Pectobacterium carotovorum. Kind of test: Antibacterial activity against Pectobacterium carotovorum CECT 225 at 0.2 mg/disk […] by paper disk-agar diffusion assay.
The test system of another test is Escherichia coli. Kind of test: Antibacterial activity against Escherichia coli CECT 405 at 0.2 mg/disk after 24 hr by paper disk agar diffusion assay. A digest of the protocol:
(§1)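 Paper disk–agar diffusion, triplicate. Each bacterium grown 24 h in Nutrient Broth at 28 °C or 37 °C, per organism. 1 mL suspension inoculated into a plate, then 15 mL Plate Count Agar added. Five loaded disks placed after solidification. Plates incubated 24 h dark at 28 or 37 °C. Halo measured. Solvent-only disks as negative control; tetracycline chlorhydrate as positive control.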
(In general: In agar diffusion tests the substance spreads into inoculated agar from a disc or well.)

The subject of another test is Enterococcus faecalis. Kind of test: Antibacterial activity against Enterococcus faecalis CECT 481 at 0.2 mg/disk after 24 hr by paper disk agar diffusion assay. A digest of the protocol:
as §1

A further test concerns Staphylococcus aureus. Kind of test: Antibacterial activity against Staphylococcus aureus CECT 86 at 0.2 mg/disk after 24 hr by paper disk agar diffusion assay. The procedure, abridged:
as §1

For the next test, the system named is Bacillus cereus. Kind of test: Antibacterial activity against Bacillus cereus CECT 148 at 0.2 mg/disk after 24 hr by paper disk agar diffusion assay. The procedure, abridged:
as §1

The subject of test [2] is Phytophthora citrophthora. In words: Antifungal activity against Phytophthora citrophthora CECT 2353 at 0.2 mg/disk after 72 hr by paper disk agar diffusion assay. The procedure, abridged: (§2)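 Paper disk–agar diffusion, triplicate. Fungus grown on PDA 7 days at 28 °C. Conidia suspended at ca. 10^6/mL in 0.05% Tween 80. 1 mL seeded into 15 mL PDA. After solidification, four 0.5 cm paper disks loaded with test product. Inhibition zone (mm) read at 72 h. Solvent-only disks as negative control; benomyl disks, dose set per species, as positive control.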

For test [3], the system named is Verticillium dahliae. In words: Antifungal activity against Verticillium dahliae CCM 269 at 0.2 mg/disk after 72 hr by paper disk-agar diffusion assay. A digest of the protocol:
as §2

A further test concerns Ceratitis capitata. Kind of test: Insecticidal activity against Ceratitis capitata 2 to 3 days old adult male flies assessed as insect mortality measured after 10 days post compound application. A digest of the protocol:
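Topical dose in 1 µL acetone applied by micropipet to the ventral abdomen of ice-anaesthetised 2–3-day-old adults, five males plus five females per group. Controls got acetone alone. Flies kept in a netted box with diet and water ad libitum. Mortality scored every 24 h for 10 days, in triplicate. LD50 from probit of mortality vs log dose.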

For a further test, the system named is Penicillium italicum. In words: Antifungal activity against Penicillium italicum CECT 2294 at 0.2 ug/disk after 72 hr by paper disk-agar diffusion assay. The conditions noted are these: CECT 2294, 72 h, read-out: IZ. A digest of the protocol:
as §2

The next test concerns Aspergillus parasiticus. In words: Antifungal activity against Aspergillus parasiticus CECT 2681 at 1 ug/disk after 72 hr by paper disk agar diffusion assay. The conditions noted are these: CECT 2681, 72 h, read-out: IZ. A digest of the protocol: as §2
The next test concerns Trichoderma viride. Kind of test: Antifungal activity against Hypocrea rufa CECT 2423 at 1 ug/disk after 72 hr by paper disk agar diffusion assay. Conditions: CECT 2423, 72 h, read-out: IZ. The procedure, abridged: as §2
In the next test the test system is Trichothecium roseum. Kind of test: Antifungal activity against Trichothecium roseum CECT 2410 at 5 ug/disk after 72 hr by paper disk agar diffusion assay. Conditions: CECT 2410, 72 h, read-out: IZ. A digest of the protocol:
as §2

For test [4], the system named is Colletotrichum gloeosporioides. Kind of test: Antifungal activity against Colletotrichum gloeosporioides CECT 2859 at 0.5 ug/disk after 72 hr by paper disk-agar diffusion assay. The conditions noted are these: CECT 2859, 72 h, read-out: IZ. A digest of the protocol:
as §2

The subject of test [5] is Fusarium oxysporum f. sp. gladioli. Kind of test: Antifungal activity against Fusarium oxysporum f. sp. gladioli CCM 233 at 10 ug/disk after 72 hr by paper disk agar diffusion assay. Conditions: CCM 233, 72 h, read-out: IZ. The procedure, abridged:
as §2

Test [6] deals with Fusarium oxysporum f. sp. niveum. In words: Antifungal activity against Fusarium oxysporum f. sp. niveum CCM 259 at 5 ug/disk after 72 hr by paper disk-agar diffusion assay. Conditions: CCM 259, 72 h, read-out: IZ. The procedure, abridged:
as §2

The test system of a further test is Fusarium culmorum. Kind of test: Antifungal activity against Fusarium culmorum CECT 2148 at 10 ug/disk after 72 hr by paper disk agar diffusion assay. Conditions: CECT 2148, 72 h, read-out: IZ. A digest of the protocol: as §2
The subject of test [7] is Phytophthora citrophthora. Kind of test: Antifungal activity against Phytophthora citrophthora CECT 2353 at 1.5 ug/disk after 72 hr by paper disk agar diffusion assay. The conditions noted are these: CECT 2353, 72 h, read-out: IZ. The procedure, abridged: as §2
Test [8] concerns Verticillium dahliae. In words: Antifungal activity against Verticillium dahliae CCM 269 at 0.25 ug/disk after 72 hr by paper disk-agar diffusion assay. Conditions: CCM 269, 72 h, read-out: IZ. The procedure, abridged:
as §2

Where only a bound is given, the exact number is not on record here.

In the case of `CC(=O)[C@@H]1CO[C@@H](O[C@@H]2OC[C@@H](C(C)=O)[C@H]2C)[C@@H]1C` [(-)-BOTRYODIPLODIN DIMER], the LD50 in the test with Oncopeltus fasciatus was above 15 µg.

As to `C=C(C(C)=O)[C@@H](C)CO[C@@H]1OC[C@@H](C(C)=O)[C@H]1C` [(-)-2-EPI-BOTRYODIPLODINENONE], the LD50 with Oncopeltus fasciatus was above 15 µg.

Take `CN(C)[C@@H]1C(O)=C(C(N)=O)C(=O)[C@@]2(O)C(O)=C3C(=O)c4c(O)cccc4[C@@](C)(O)[C@H]3C[C@@H]12.Cl` [TETRACYCLINE HYDROCHLORIDE]: the “inhibition zone (IZ)” value is listed as 34.67 mm in test [1]; 24 mm in the test on Escherichia coli; 31.67 mm in the test with Enterococcus faecalis; 16.67 mm in the test with Staphylococcus aureus; 18.33 mm in the test on Bacillus cereus.

As for `CC(=O)[C@@H]1COC(O)[C@@H]1C` (single isomer, unassigned; (-)) [(-)-BOTRYODIPLODIN], the “inhibition zone (IZ)” value in test [2] is 8.21 mm; in the test with Verticillium dahliae [3] it was 17.31 mm; with Staphylococcus aureus it was 13.53 mm. Also, the LD50 with Ceratitis capitata was found to be 12.9 µg; in the test with Oncopeltus fasciatus, 5.55 µg.

`CC(=O)O[C@@H]1OC[C@@H](C(C)=O)[C@H]1C` (relative stereo) [Botryodiplodin acetate]: in the test with Oncopeltus fasciatus, the LD50 was 12.19 µg.

As for `CCCCNC(=O)n1c(NC(=O)OC)nc2ccccc21` [BENOMYL], the zone of inhibition at 0.2 µg/disc in the test on Penicillium italicum was determined as 16.7 mm. Besides, the zone of inhibition at 1 µg/disc worked out at 8.33 mm in the test with Aspergillus parasiticus and 12.3 mm with Trichoderma viride. Also, the zone of inhibition at 5 µg/disc in the test with Trichothecium roseum stood at 29.7 mm; in test [6], 17.3 mm. Further, the zone of inhibition at 0.5 µg/disc in test [4] is 26.7 mm. In addition, the zone of inhibition at 10 µg/disc in test [5] worked out at 9.33 mm; with Fusarium culmorum it was 19 mm. Also, the zone of inhibition at 1.5 µg/disc in test [7] was 17.1 mm. Also, the zone of inhibition at 0.25 µg/disc in the test with Verticillium dahliae [8] is 14.3 mm.

For the origin of these results see ChEMBL document CHEMBL3045447, “Isolation and structural elucidation of eight new related analogues of the mycotoxin (-)-botryodiplodin from Penicillium coalescens” (2007).
